Test results as given in ChEMBL document CHEMBL1152560, “Substituted 2-arylbenzothiazoles as kinase inhibitors: hit-to-lead optimization” (Bioorg Med Chem, 2009).

What was measured:
[1] = target: Protein kinase C beta type (Homo sapiens) (UniProt P05771); assay: Residual activity of PKCbeta1 at 10 uM by microplate scintillation counting
[2] = target: T1, Activin receptor type-1 (Homo sapiens) (UniProt Q04771); assay: Residual activity of ACV-R1 at 0.1 uM by microplate scintillation counting
T1 sequence (whole entry): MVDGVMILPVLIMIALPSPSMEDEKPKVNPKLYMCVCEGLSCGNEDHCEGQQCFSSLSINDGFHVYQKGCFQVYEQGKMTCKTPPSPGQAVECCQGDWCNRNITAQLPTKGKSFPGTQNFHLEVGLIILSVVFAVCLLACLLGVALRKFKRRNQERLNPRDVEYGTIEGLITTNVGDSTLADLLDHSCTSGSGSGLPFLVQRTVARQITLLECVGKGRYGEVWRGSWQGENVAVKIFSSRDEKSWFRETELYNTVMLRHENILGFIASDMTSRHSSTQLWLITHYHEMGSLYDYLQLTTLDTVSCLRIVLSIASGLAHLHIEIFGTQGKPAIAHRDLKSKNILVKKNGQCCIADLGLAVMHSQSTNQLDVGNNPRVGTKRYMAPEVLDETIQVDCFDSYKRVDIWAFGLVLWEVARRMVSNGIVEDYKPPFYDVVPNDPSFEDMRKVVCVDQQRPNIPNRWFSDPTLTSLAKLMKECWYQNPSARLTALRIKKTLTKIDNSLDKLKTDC

[3] = target: Casein kinase II subunit alpha (Homo sapiens) (UniProt P68400); assay: Residual activity of CK2alpha1 at 0.1 uM by microplate scintillation counting
[4] = target: SRSF protein kinase 2 (Homo sapiens) (UniProt P78362); assay: Residual activity of SRPK2 at 0.1 uM by microplate scintillation counting
[5] = target: Vascular endothelial growth factor receptor 3 (Homo sapiens, UniProt P35916); assay: Inhibition of VEGFR3 by microplate scintillation counting
How it was run: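 Radiometric FlashPlate assay using recombinant kinase (10–200 ng/well) with poly(Glu,Tyr)4:1 substrate. Buffer: 60 mM HEPES-NaOH pH 7.5, 3 mM MgCl2, 3 mM MnCl2, 3 µM orthovanadate, 1.2 mM DTT, PEG 20000, 1 µM [γ-33P]-ATP. Run 80 min at 30 °C, stopped with H3PO4, and 33P incorporation counted.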

[6] = target: CDK8/Cyclin C (Homo sapiens) (UniProt P49336+P24863); assay: Residual activity of CDK8/Cyclin C at 1 uM by microplate scintillation counting; type: protein-complex assay
[7] = target: Glycogen synthase kinase-3 beta (Homo sapiens) (UniProt P49841); assay: Residual activity of GSK3-beta at 10 uM by microplate scintillation counting
[8] = target: Receptor tyrosine-protein kinase erbB-4 (Homo sapiens) (UniProt Q15303); assay: Residual activity of ERBB4 at 10 uM by microplate scintillation counting
[9] = target: G protein-coupled receptor kinase 4 (Homo sapiens) (UniProt P32298); assay: Residual activity of GRK4 at 10 uM by microplate scintillation counting
[10] = target: T2, Inhibitor of nuclear factor kappa-B kinase subunit epsilon (Homo sapiens) (UniProt Q14164); assay: Residual activity of IKKepsilon at 10 uM by microplate scintillation counting
T2 sequence (whole entry): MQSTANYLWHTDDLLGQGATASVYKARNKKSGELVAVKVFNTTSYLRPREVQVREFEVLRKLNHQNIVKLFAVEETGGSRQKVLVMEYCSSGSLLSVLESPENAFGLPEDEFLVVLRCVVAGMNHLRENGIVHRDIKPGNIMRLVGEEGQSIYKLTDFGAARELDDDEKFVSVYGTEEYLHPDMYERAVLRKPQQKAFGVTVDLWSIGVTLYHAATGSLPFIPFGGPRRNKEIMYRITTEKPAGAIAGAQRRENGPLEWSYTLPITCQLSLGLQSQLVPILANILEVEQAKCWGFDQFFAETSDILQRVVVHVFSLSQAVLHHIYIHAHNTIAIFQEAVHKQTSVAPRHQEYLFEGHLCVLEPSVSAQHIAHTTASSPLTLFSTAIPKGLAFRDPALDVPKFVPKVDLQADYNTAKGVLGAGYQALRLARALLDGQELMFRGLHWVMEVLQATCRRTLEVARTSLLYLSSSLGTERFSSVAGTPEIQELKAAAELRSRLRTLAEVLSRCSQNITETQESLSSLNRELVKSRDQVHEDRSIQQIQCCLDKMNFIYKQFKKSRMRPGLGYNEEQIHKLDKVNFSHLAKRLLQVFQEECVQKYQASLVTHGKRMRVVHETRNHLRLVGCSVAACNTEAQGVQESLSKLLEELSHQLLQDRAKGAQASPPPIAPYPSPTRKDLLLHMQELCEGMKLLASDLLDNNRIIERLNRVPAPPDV

[11] = target: T3, Serine/threonine-protein kinase 17A (Homo sapiens) (UniProt Q9UEE5); assay: Residual activity of STK17A at 10 uM by microplate scintillation counting
T3 sequence (whole entry): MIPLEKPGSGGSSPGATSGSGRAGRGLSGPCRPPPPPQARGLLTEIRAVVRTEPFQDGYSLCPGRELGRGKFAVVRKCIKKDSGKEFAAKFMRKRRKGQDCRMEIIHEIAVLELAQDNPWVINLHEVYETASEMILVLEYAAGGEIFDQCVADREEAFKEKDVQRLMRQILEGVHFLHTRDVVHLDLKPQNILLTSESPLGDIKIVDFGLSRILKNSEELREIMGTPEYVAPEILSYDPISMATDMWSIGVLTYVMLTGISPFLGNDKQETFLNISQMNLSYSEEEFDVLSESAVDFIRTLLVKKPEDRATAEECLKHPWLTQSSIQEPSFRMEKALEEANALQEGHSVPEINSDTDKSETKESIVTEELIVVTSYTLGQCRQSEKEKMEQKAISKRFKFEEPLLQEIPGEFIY

[12] = target: Serine/threonine-protein kinase Nek6 (Homo sapiens) (UniProt Q9HC98); assay: Residual activity of NEK6 at 0.1 uM by microplate scintillation counting
[13] = target: Homeodomain-interacting protein kinase 1 (Homo sapiens) (UniProt Q86Z02); assay: Residual activity of HIPK1 at 1 uM by microplate scintillation counting
[14] = target: Ephrin type-A receptor 5 (Homo sapiens) (UniProt P54756); assay: Residual activity of EPHA5 at 10 uM by microplate scintillation counting
Sequence of Ephrin type-A receptor 5 (Homo sapiens) (P54756 whole entry): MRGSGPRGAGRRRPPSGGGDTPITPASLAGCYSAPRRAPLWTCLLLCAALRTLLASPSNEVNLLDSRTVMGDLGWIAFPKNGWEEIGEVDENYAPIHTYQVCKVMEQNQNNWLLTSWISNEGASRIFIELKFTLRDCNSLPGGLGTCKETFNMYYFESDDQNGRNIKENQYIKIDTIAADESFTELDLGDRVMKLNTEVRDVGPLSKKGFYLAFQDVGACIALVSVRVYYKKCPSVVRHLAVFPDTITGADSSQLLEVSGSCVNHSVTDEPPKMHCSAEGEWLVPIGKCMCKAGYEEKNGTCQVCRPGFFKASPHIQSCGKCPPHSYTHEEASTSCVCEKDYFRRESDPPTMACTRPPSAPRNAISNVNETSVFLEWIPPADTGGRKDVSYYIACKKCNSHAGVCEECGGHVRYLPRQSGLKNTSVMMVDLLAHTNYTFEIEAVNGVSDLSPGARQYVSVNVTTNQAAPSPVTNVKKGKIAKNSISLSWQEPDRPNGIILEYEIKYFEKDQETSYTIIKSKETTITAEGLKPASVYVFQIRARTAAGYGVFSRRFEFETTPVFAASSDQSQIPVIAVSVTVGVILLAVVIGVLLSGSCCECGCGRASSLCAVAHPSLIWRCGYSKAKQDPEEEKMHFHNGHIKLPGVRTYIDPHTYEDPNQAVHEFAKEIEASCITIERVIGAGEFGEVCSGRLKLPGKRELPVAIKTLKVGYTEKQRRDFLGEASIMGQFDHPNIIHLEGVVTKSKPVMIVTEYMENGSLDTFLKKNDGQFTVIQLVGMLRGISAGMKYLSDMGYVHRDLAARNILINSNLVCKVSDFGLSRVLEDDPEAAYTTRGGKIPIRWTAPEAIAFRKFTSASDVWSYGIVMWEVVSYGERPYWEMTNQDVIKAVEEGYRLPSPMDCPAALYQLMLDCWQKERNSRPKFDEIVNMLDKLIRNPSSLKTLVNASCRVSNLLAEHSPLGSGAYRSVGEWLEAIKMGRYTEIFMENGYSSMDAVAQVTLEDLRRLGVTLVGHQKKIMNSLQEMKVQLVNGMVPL

Sequence of Casein kinase II subunit alpha (Homo sapiens) (P68400 whole entry, looked up): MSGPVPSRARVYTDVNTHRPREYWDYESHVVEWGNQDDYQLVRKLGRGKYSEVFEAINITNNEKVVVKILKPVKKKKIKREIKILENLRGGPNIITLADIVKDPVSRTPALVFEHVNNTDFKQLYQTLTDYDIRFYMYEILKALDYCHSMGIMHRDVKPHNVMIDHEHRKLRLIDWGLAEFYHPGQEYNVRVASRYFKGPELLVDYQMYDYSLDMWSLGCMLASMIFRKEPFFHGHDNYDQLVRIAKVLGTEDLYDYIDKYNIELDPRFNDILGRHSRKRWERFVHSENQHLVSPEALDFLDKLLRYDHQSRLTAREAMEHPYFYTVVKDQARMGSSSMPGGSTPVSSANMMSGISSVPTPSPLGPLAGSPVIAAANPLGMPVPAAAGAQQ
Sequence of Receptor tyrosine-protein kinase erbB-4 (Homo sapiens) (Q15303 whole entry): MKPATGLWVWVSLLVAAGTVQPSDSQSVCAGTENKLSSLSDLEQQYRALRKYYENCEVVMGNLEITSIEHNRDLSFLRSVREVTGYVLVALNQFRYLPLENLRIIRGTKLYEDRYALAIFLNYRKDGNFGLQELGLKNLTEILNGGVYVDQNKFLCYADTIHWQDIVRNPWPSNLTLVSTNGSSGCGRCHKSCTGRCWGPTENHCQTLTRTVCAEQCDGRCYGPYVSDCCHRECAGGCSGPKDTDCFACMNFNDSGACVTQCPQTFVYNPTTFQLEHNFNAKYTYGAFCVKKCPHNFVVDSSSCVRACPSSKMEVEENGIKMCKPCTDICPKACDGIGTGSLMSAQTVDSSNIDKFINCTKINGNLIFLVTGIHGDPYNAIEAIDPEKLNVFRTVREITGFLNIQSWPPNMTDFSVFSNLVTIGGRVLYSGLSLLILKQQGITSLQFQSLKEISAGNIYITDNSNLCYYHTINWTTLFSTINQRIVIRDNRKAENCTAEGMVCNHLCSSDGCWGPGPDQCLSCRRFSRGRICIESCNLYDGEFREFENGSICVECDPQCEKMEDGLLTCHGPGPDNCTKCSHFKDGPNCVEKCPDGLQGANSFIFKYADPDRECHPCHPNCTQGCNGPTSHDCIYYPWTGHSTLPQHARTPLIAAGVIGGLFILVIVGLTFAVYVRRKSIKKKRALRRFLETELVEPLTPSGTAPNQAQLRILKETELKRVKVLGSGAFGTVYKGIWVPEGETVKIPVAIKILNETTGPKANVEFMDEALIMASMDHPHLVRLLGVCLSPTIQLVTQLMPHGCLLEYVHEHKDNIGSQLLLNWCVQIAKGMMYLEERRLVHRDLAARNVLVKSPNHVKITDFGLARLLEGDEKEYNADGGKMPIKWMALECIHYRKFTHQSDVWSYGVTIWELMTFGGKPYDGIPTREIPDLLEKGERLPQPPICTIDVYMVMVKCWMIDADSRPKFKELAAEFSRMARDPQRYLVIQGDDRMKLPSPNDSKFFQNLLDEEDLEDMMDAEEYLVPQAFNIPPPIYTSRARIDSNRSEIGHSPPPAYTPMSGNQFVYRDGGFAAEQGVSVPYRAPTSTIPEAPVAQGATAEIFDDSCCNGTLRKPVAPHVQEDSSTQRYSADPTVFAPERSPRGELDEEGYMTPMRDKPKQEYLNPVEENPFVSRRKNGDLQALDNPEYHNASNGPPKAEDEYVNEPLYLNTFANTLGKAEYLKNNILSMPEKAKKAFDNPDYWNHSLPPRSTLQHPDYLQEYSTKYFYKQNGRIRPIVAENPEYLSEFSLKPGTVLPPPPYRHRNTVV
Sequence of G protein-coupled receptor kinase 4 (Homo sapiens) (P32298 whole entry, looked up): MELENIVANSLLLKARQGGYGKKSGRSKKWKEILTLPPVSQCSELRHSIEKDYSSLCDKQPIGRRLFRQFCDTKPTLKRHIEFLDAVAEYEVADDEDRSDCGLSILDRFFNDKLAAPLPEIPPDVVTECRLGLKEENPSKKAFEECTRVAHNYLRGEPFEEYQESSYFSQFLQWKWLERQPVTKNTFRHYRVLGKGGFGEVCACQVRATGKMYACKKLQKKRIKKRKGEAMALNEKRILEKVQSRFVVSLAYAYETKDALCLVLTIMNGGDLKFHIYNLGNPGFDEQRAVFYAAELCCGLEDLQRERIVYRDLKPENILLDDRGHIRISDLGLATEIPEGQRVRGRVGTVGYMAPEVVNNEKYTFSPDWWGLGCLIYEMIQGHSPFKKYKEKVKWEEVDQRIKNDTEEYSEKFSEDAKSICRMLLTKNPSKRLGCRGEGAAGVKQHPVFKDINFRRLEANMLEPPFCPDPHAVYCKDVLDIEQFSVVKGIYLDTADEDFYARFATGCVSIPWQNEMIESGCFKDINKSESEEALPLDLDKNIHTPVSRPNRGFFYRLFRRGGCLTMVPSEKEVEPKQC
Sequence of Protein kinase C beta type (Homo sapiens) (P05771 2-671 limits assumed): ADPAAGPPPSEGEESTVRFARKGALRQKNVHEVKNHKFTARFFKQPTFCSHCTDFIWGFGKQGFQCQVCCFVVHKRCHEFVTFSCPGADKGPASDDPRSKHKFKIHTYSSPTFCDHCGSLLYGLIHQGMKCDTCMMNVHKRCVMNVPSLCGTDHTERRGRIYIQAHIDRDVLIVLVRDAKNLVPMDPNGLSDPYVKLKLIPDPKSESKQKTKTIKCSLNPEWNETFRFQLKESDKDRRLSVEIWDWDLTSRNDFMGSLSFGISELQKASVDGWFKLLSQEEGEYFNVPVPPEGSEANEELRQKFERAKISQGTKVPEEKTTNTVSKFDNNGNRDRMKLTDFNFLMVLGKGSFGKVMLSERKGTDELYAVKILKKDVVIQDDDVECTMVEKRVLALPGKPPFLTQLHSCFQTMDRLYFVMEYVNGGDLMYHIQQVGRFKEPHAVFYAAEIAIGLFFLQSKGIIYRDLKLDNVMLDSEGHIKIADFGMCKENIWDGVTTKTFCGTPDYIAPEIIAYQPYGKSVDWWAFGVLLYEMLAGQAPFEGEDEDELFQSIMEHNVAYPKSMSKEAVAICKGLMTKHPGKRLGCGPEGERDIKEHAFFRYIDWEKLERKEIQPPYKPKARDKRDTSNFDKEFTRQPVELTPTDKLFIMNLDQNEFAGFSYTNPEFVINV
Sequence of Serine/threonine-protein kinase Nek6 (Homo sapiens) (Q9HC98 whole entry): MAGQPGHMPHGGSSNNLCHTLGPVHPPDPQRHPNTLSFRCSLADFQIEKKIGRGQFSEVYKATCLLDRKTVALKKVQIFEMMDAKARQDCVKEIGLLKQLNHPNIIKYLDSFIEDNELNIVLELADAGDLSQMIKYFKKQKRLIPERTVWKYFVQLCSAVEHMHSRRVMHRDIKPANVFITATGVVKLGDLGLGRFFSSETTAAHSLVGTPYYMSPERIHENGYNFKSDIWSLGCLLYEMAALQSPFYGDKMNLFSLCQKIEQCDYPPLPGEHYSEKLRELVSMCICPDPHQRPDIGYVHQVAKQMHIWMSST
Sequence of SRSF protein kinase 2 (Homo sapiens) (P78362 whole entry, looked up): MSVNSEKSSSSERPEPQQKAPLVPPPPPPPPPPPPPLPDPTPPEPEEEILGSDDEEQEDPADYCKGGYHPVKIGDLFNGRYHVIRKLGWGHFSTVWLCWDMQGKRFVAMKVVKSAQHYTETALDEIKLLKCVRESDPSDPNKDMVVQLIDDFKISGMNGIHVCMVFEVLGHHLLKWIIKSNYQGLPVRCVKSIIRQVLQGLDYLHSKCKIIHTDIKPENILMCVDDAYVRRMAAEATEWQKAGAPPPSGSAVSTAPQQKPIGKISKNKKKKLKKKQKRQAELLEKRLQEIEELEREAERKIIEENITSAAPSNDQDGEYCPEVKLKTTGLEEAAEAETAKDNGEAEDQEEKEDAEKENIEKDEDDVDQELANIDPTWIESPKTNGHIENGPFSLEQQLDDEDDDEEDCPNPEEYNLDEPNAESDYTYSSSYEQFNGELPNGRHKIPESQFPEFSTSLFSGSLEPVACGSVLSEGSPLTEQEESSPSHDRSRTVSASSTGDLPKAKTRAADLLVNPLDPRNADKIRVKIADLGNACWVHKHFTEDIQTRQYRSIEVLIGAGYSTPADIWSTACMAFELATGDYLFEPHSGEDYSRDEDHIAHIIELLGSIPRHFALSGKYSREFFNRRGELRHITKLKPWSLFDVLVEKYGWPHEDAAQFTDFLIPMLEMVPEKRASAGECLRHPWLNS

Row | SMILES | residual activity [1] [%] | residual activity [2] [%] | residual activity [3] [%] | residual activity [4] [%] | IC50 [5] [nM] | residual activity [6] [%] | residual activity [7] [%] | residual activity [8] [%] | residual activity [9] [%] | residual activity [10] [%] | residual activity [11] [%] | residual activity [12] [%] | residual activity [13] [%] | residual activity [14] [%]
1 | COc1cc2c(Oc3ccc(-c4nc5ccccc5s4)cc3F)ncnc2cc1OCCCN1CCN(C)CC1 | 57 | 97 | 87 | 100 | 190 | 81 | 98 | 54 | 154 | 76 | 1 | 98 | 81 | 162
2 | COc1cc2c(Oc3ccc(-c4nc5ccccc5s4)cc3)ncnc2cc1OCCCN1CCCC1 | 73 | 91 | 132 | 96 | 140 | 95 | 104 | 116 | 159 | 99 | 6 | 93 | 77 | 236
3 | COc1cc2c(Oc3ccc(-c4nc5ccccc5s4)cc3)ncnc2cc1OCCCN1CCN(C)CC1 | 81 | 89 | 95 | 103 | 121 | 79 | 123 | 118 | 171 | 101 | 19 | 93 | 82 | 302
